Data on 1 compound can be found in ChEMBL document CHEMBL5678805, “Intermittent administration of MEK inhibitor GDC-0973 plus PI3K inhibitor GDC-0941 triggers robust apoptosis and tumor growth inhibition” (Cancer Res, 2012).

pIC50: −log10 of the molar value. Calls of active or inactive are those of the source. No cut-off for these calls is given here.

The term pIC50 denotes −log10 of the IC50, conventionally taken in molar units. Read a low pIC50 as a high IC50.

Assay [1] relates to 888-mel. As to the kind of experiment: Upregulation of Bim level in human 888-mel cells preincubated with compound for 24 hrs followed by compound washout and measured after 2 hrs in presence of 4-(2-(1H-indazol-4-yl)-6-((4-(methylsulfonyl)piperazin-1-yl)methyl)thieno[3,2-d]pyrimidin-4-yl)morpholine by immunoblotting analysis. The format is functional, cell-based.
In assay [2] the target is Serine/threonine-protein kinase pim-2 (Homo sapiens, UniProt Q9P1W9). The assay can be described thus: Inhibition of PIM2 (unknown origin).
The subject of assay [3] is A2058. As to the kind of experiment: Inhibition of PI3K/MEK signaling pathway in human A2058 cells assessed as decrease in AKT phosphorylation by incubated for 24 hrs by Western blot analysis. The format is cell-based.
Assay [4] concerns the target Receptor-type tyrosine-protein kinase FLT3 (Homo sapiens, UniProt P36888). As to the kind of experiment: Inhibition of Flt3 (unknown origin).
The nature of assay [5]: Antiproliferative activity against human Mel 928 cells assessed reduction in cell viability incubated for 4 days in presence of 4-(2-(1H-indazol-4-yl)-6-((4-(methylsulfonyl)piperazin-1-yl)methyl)thieno[3,2-d]pyrimidin-4-yl)morpholine by celltiter-glo assay. The assay is classed as functional. To be noted: time 4 day. The gist of the method: (§1)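 4-day CellTiter-Glo viability read-out on melanoma lines, cells exposed to increasing concentrations of each inhibitor alone and in combination.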
Background: In ATP-based viability assays light output follows the ATP content of the culture.

Assay [6] concerns the target Tyrosine-protein kinase HCK (Homo sapiens, UniProt P08631). As to the kind of experiment: Inhibition of Hck (unknown origin).
Assay [7] deals with SK-MEL-28. As to the kind of experiment: Antiproliferative activity against human SK-MEL-28 cells assessed reduction in cell viability incubated for 4 days in presence of 4-(2-(1H-indazol-4-yl)-6-((4-(methylsulfonyl)piperazin-1-yl)methyl)thieno[3,2-d]pyrimidin-4-yl)morpholine by celltiter-glo assay. The format is functional. As to conditions: time 4 day. The gist of the method:
as §1

The test system of assay [8] is A2058. The assay can be described thus: Antiproliferative activity against human A2058 cells assessed reduction in cell viability incubated for 4 days in presence of 4-(2-(1H-indazol-4-yl)-6-((4-(methylsulfonyl)piperazin-1-yl)methyl)thieno[3,2-d]pyrimidin-4-yl)morpholine by celltiter-glo assay. To be noted: time 4 day. The assay is classed as functional. The gist of the method: as §1

Assay [9] concerns A2058. As to the kind of experiment: Antiproliferative activity against human A2058 cells harboring BRAF V600E mutant assessed as reduction in cell viability incubated for 96 hrs in presence of 4-(2-(1H-indazol-4-yl)-6-((4-(methylsulfonyl)piperazin-1-yl)methyl)thieno[3,2-d]pyrimidin-4-yl)morpholine. The format is functional, cell-based.
Assay [10] deals with Misshapen-like kinase 1 (Homo sapiens, UniProt Q8N4C8). As to the kind of experiment: Inhibition of MINK (unknown origin).
Assay [11] in a line: Antitumor activity against human MOLM16 cells harboring FLT3 T227M mutant xenografted in mouse assessed as tumor growth inhibition at 2.5 mg/kg, po. To be noted: read-out: TGI. The format is functional, MOLM-16. The gist of the method: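 Human tumor xenografts in mice were dosed orally at the indicated mg/kg. Tumor volume was measured with calipers as (L×W×W)/2. %TGI = 100 × [1 − (AUC treatment/d)/(AUC vehicle/d)], using the area under the fitted tumor-growth curve per day for each dose group relative to vehicle.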

Assay [12] addresses Mitogen-activated protein kinase 14 (Homo sapiens, UniProt Q16539). As to the kind of experiment: Inhibition of p38alpha (unknown origin).
Assay [13] concerns the target Ribosomal protein S6 kinase alpha-5 (Homo sapiens, UniProt O75582). As to the kind of experiment: Inhibition of MSK1 (unknown origin).
The nature of assay [14]: Antitumor activity against human A375.X1 cells xenografted in mouse assessed as tumor growth inhibition at 3 mg/kg, po administered once a day for 21 days in presence of 4-(2-(1H-indazol-4-yl)-6-((4-(methylsulfonyl)piperazin-1-yl)methyl)thieno[3,2-d]pyrimidin-4-yl)morpholine. The assay is classed as functional. To be noted: A375.X1, 504 h, time 21 day, read-out: TGI. The gist of the method: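 Human tumor xenografts in mice. Drugs given orally, as single agents or combined with the PI3K inhibitor. Schedules were daily (QD) or every third day (Q3D) over 21 days. Tumor volume was measured by caliper as (L×W×W)/2. %TGI = 100×[1 − AUC(treatment/d)/AUC(vehicle/d)] from fitted growth curves, with group means. Tumor lysates were immunoblotted for pS6.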
For orientation: In xenograft studies the graft and the host belong to different species.

Assay [15] addresses Serine/threonine-protein kinase 24 (Homo sapiens, UniProt Q9Y6E0). The assay can be described thus: Inhibition of STK24 (unknown origin).
For assay [16], the target named is Tyrosine-protein kinase ABL1 (Homo sapiens, UniProt P00519). As to the kind of experiment: Inhibition of Abl (unknown origin).
Assay [17] deals with A549. As to the kind of experiment: Antitumor activity against human A549 cells harboring KRAS G12S/LKB1Q37/SMARCA4 Q729/CDKN2A mutant xenografted in mouse assessed as tumor growth inhibition at 10 mg/kg, po. The format is functional. As to conditions: read-out: TGI. The gist of the method:
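Single-agent dose ranging in human tumor xenograft mice at 2.5, 5 or 10 mg/kg oral. Tumor volume was measured by caliper as (L×W×W)/2. %TGI = 100×[1 − AUC(treatment/d)/AUC(vehicle/d)] from the fitted growth curve per dose group, relative to vehicle.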

Assay [18] concerns NCI-H2122. The assay can be described thus: Antitumor activity against human NCI-H2122 cells xenografted in mouse assessed as tumor growth inhibition at 15 mg/kg, po administered every third day for 21 days in presence of 4-(2-(1H-indazol-4-yl)-6-((4-(methylsulfonyl)piperazin-1-yl)methyl)thieno[3,2-d]pyrimidin-4-yl)morpholine. The format is functional. To be noted: NCI-H2122, 504 h, time 21 day, read-out: TGI. The gist of the method: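 Dosing was oral, every third day (Q3D) across 21 days, with single agents or the MEK plus PI3K combination in NCI-H2122 xenograft mice. Tumor volume was calculated as (L×W×W)/2 from caliper measurements. %TGI was derived from fitted-curve AUC per day relative to vehicle, with body weight monitored.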

The subject of assay [19] is A2058. As to the kind of experiment: Antitumor activity against human A2058 cells harboring BRAF V600E/PTEN deletion mutant xenografted in mouse assessed as increase in Bims level at 15 mg/kg, po administered every third day for 21 days and measured after 8 hrs post dose by Western blot analysis. The format is functional, organism-based. To be noted: time 512.0 hrs.

For assay [20], the system named is A-427. The assay can be described thus: Antitumor activity against human A-427 cells harboring […]/LKB1 CDKN2A CTNNB1 T41A SMARCA4 mutant xenografted in mouse assessed as tumor growth inhibition at 5 mg/kg, po. The assay is classed as functional. To be noted: A-427, read-out: TGI.
Assay [21] concerns A2058. As to the kind of experiment: Antitumor activity against human A2058 cells harboring BRAF V600E/PTEN deletion mutant xenografted in mouse assessed as suppression of ERK phosphorylation at 15 mg/kg, po administered every third day for 21 days and measured after 8 hrs post dose by western blot analysis. The assay is classed as functional, organism-based. As to conditions: time 512.0 hrs.

The target of assay [22] is Rho-associated protein kinase 1 (Homo sapiens, UniProt Q13464). As to the kind of experiment: Inhibition of ROCK1 (unknown origin).
Sequence of Rho-associated protein kinase 1 (Q13464 whole entry): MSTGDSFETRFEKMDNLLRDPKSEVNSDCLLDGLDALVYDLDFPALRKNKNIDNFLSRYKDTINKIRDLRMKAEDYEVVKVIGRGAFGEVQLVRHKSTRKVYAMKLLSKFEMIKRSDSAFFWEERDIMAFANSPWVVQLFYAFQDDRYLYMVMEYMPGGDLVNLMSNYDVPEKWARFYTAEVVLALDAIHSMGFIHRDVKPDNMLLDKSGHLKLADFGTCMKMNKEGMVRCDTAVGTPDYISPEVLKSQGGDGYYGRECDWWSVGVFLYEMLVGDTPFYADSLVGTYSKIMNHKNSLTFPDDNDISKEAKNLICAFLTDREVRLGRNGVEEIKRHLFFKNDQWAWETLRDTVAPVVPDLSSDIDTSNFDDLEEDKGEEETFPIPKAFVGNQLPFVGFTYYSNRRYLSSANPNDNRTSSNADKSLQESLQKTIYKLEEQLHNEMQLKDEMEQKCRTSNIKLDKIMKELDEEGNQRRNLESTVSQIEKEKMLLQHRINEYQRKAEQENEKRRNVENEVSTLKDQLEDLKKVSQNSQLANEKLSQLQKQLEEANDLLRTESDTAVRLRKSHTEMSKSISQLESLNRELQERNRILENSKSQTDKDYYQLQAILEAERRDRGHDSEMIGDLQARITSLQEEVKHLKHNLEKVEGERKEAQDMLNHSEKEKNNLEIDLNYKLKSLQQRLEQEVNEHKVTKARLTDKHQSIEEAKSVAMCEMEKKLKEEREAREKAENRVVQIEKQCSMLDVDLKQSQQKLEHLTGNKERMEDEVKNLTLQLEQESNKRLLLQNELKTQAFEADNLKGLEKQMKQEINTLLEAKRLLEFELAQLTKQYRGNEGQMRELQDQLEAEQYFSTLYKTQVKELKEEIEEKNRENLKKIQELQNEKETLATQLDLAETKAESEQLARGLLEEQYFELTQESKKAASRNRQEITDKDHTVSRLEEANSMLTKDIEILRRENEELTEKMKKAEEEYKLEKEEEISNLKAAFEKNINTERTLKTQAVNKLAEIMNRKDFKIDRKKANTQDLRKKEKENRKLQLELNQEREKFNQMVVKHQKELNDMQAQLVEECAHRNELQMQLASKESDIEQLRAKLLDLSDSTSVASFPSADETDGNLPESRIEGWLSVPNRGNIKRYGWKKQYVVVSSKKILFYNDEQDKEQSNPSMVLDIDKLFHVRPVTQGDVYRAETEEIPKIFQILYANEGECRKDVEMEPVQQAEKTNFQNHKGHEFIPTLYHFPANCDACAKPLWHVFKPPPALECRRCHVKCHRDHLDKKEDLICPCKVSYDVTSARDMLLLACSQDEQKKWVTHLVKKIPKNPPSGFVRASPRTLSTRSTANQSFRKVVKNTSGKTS
Assay [23] has as its system A2058. The assay can be described thus: Antitumor activity against human A2058 cells harboring BRAF V600E/PTEN deletion mutant xenografted in mouse assessed as decrease in cyclin D1 level at 15 mg/kg, po administered every third day for 21 days and measured after 8 hrs post dose in presence of 4-(2-(1H-indazol-4-yl)-6-((4-(methylsulfonyl)piperazin-1-yl)methyl)thieno[3,2-d]pyrimidin-4-yl)morpholine by Western blot analysis. The format is functional, organism-based. As to conditions: time 512.0 hrs.

In assay [24] the target is Serine/threonine-protein kinase WNK2 (Homo sapiens, UniProt Q9Y3S1). As to the kind of experiment: Inhibition of WNK2 (unknown origin).
Sequence of Serine/threonine-protein kinase WNK2 (Q9Y3S1 whole entry): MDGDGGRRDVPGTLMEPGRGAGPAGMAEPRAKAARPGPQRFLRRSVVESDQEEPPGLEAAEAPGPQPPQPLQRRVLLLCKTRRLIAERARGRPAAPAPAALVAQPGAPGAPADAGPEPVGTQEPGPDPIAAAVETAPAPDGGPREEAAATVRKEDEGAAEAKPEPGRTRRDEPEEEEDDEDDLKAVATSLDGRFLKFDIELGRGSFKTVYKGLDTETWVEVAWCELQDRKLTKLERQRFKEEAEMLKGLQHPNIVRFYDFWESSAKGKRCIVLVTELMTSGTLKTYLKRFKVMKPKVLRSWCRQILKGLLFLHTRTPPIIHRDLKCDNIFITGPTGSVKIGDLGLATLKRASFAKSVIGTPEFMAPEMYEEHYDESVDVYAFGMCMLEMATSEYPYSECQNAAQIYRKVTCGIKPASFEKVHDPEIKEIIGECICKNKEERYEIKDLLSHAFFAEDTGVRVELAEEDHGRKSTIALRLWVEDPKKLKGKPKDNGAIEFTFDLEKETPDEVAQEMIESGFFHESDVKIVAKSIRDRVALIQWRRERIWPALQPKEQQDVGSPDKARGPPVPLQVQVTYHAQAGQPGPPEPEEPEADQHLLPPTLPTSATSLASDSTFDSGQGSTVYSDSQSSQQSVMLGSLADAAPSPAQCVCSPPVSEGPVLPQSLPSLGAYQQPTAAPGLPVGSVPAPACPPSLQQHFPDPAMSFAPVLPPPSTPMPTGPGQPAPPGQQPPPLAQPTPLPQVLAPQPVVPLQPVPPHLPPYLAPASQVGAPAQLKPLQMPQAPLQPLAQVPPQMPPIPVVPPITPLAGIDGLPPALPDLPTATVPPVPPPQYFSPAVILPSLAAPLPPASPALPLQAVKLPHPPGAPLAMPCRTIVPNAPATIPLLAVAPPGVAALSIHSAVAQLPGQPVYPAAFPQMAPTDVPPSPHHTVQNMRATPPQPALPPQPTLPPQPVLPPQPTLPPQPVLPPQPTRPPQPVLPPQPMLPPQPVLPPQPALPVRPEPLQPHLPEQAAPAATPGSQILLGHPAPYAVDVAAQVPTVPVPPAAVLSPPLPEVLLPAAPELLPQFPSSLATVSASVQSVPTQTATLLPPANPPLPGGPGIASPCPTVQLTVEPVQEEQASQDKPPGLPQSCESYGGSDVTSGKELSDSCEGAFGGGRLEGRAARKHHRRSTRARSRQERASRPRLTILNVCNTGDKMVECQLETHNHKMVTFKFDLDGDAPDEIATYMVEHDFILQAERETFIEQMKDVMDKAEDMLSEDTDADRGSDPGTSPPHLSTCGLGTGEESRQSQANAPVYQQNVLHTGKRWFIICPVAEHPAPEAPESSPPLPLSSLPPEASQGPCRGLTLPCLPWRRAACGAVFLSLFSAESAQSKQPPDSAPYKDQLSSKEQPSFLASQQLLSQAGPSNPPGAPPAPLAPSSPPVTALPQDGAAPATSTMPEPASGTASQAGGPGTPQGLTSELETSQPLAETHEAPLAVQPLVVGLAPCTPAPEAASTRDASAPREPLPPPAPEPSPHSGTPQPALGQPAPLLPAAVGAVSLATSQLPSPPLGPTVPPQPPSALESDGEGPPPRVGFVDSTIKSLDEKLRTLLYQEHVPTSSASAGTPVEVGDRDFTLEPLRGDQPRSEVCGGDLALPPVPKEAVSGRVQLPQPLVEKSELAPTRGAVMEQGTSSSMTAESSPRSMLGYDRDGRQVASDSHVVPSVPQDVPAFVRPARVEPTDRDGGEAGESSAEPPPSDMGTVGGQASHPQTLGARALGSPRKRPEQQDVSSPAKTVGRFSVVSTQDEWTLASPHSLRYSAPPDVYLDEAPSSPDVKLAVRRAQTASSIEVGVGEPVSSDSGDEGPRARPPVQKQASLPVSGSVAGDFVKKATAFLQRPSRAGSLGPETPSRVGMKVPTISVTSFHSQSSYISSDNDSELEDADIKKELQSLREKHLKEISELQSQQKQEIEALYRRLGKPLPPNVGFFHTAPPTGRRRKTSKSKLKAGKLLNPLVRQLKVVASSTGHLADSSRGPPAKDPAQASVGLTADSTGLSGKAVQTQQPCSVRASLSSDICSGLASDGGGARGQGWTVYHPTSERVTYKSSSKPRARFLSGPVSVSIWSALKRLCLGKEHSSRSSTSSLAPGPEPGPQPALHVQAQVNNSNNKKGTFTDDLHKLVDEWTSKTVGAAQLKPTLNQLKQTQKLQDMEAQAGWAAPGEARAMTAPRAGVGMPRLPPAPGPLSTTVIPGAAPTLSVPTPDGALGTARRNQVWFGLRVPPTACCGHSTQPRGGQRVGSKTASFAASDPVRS

Sequence of Ribosomal protein S6 kinase alpha-5 (O75582 whole entry): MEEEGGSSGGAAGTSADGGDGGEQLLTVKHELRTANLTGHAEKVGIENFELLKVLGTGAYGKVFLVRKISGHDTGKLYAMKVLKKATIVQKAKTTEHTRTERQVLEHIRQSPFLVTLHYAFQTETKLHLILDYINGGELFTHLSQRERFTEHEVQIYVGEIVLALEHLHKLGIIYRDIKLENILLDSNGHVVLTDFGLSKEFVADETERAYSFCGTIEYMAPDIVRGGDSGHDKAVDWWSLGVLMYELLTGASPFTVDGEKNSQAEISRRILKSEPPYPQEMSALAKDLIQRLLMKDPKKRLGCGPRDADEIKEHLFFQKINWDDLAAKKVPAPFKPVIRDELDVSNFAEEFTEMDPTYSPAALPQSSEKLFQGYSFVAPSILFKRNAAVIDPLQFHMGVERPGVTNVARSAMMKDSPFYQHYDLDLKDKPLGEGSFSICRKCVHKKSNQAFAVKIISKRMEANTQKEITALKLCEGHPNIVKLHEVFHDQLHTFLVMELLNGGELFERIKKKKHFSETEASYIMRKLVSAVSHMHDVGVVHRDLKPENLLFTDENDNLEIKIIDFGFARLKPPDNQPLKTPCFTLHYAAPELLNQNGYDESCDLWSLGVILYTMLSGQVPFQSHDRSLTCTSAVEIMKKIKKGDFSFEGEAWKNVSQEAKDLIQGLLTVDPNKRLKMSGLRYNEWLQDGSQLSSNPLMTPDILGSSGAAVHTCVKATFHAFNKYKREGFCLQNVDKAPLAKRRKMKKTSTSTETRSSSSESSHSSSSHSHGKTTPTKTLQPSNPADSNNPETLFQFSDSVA
Sequence of Tyrosine-protein kinase HCK (P08631 whole entry): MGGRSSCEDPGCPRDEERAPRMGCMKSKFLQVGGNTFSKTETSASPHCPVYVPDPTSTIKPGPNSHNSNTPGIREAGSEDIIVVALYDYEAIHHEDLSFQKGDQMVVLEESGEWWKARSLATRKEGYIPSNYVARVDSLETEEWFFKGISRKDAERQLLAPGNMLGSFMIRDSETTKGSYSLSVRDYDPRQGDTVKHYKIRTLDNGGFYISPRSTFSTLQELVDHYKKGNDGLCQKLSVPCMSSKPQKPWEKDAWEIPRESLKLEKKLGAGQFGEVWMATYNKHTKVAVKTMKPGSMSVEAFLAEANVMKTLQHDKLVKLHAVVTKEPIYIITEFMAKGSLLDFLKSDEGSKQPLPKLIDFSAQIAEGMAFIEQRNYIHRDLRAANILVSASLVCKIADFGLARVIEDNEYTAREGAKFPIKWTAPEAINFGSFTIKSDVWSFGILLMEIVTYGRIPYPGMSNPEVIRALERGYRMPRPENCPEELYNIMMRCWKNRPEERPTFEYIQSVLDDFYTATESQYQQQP

Turning to `O=C(c1ccc(F)c(F)c1Nc1ccc(I)cc1F)N1CC(O)([C@@H]2CCCCN2)C1` [COBIMETINIB], the outcome in [1], in [19], in [21] and in [23] was Active. Besides, the pIC50 in [2], in assay [4], in assay [6], in assay [10], in assay [12] and in assay [13] was less than 5.00 throughout. The pIC50 in assay [15], in [16], in assay [22] and in assay [24] was less than 5.00 each time. Also, the inhibition result in assay [3] was “Active”. Also, the Activity in [5], in [7] and in assay [8] was 60% throughout. For the same compound, in assay [9], the result was inactive. Besides, in assay [11], the inhibition in vivo at 2.5 mg/kg was determined as 7%. The inhibition in vivo at 3 mg/kg in [14] was 69%. Further, the inhibition in vivo at 10 mg/kg in [17] came out at 108%. Also, the inhibition in vivo at 15 mg/kg in [18] stood at 156%. For the same compound, in assay [20], the inhibition in vivo at 5 mg/kg was -137%.
